Experimental data pooled from the literature.
Lines come from different studies, so protocols differ.
Target: Serine/threonine-protein kinase Nek7 (NEK7, Homo sapiens, UniProt Q8TDX7)

SMILES | test | test system | setting | measurement | result
CCCCN(CCCC)C(=O)CN1C[C@H](c2cc(OC)c3c(c2)OCO3)[C@@H](C(=O)O)[C@@H]1CC(C)(C)CCC | cell-free assay, competition with immobilised ligand |  | 1 µM | remaining binding | 100%
CNC(=O)c1cc(Oc2ccc(NC(=O)Nc3ccc(Cl)c(C(F)(F)F)c3)cc2)ccn1 | enzyme activity, inhibitor |  | 0.3 µM | inhibition | -9%
CO[C@@H](C)c1c(Nc2ccc([C@@H](N(C)C(=O)C3CCS(=O)(=O)CC3)C(F)(F)F)cc2)cnc2cc(Cl)nn12 | cell-free assay, competition with immobilised ligand |  | 1 µM | remaining binding | 91%
CCN1CCN(Cc2ccc(NC(=O)c3ccc(C)c(Oc4ccnc5[nH]ccc45)c3)cc2C(F)(F)F)CC1 | target engagement in cells, inhibitor, chemoproteomics | A-375 | 5 µM | inhibition | 0.277%
Cn1c2c(c3ccc(Cl)c(Cl)c31)C(C#N)C(C)(C)NC2=O (stereo not drawn) | thermal stability, DSF |  | 10 µM | ΔTm | -0.6 °C
CN1CC(Oc2cnc(C#N)cc2-c2ccn3nc(NC(=O)C4CC4)cc3c2)C1 | enzyme activity, inhibitor |  | 1 µM | inhibition | 0%
Cn1c2c(Cl)c(Cl)ccc2c2cn[nH]c(=O)c21 | thermal stability, DSF |  | 10 µM | ΔTm | 0 °C
CCOC(=O)c1cc2cc(-c3cc(C(=O)NCc4ccc(C(=O)O)cc4)nn3C)ccc2[nH]1 | cell-free assay, competition with immobilised ligand |  | 0.1 µM | remaining binding | 100%
Cc1sc(C(=O)NC2COC2)cc1-n1cc(NC(=O)Nc2c(F)cccc2Cl)cn1 | enzyme activity, inhibitor |  | 10 µM | remaining activity | 100%
CCCCNc1ncc2c(-c3ccc(F)cc3)nn(C[C@H]3CC[C@H](N)CC3)c2n1 | target engagement in cells, inhibitor, chemoproteomics |  | 20 mM | inhibition | 6.6%
O=C1Nc2ccc(Cl)cc2C1=Cc1cc(Cl)c(O)c(Cl)c1 | cell-free assay |  | 0.5 µM | remaining signal | 100%
Cc1cnc(NC2CCOCC2)nc1-n1cnc(C(=O)NC(CN)c2cc(F)cc(Cl)c2)c1 (stereo not drawn) | enzyme activity, inhibitor, radiometric |  | 1 µM | remaining activity | 99%
CC(C)(C)c1nc(-c2cccc(NS(=O)(=O)c3c(F)cccc3F)c2F)c(-c2ccnc(N)n2)s1 | enzyme activity, inhibitor, radiometric |  | 1 µM | remaining activity | 42%
Cn1c2c(c3ccc(Cl)c(Cl)c31)C(C#N)C1(CCCC1)NC2=O (stereo not drawn) | thermal stability, DSF |  | 10 µM | ΔTm | 0 °C
Cc1c[nH]c2nccc(Oc3c(F)cc(Nc4cc(Cl)nc(N)n4)cc3F)c12 | cell-free assay, competition with immobilised ligand |  | 0.1 µM | remaining binding | 100%
CCN(CC)c1ccc(C2=NNC(=O)CC2C)cc1[N+](=O)[O-] (stereo not drawn) | enzyme activity, inhibitor |  | 10 µM | remaining activity | 107%
Cc1ccc(Nc2nccc(N(C)c3ccc4c(C)n(C)nc4c3)n2)cc1S(N)(=O)=O | enzyme activity, inhibitor |  | 10 µM | inhibition | -6%
Cn1c2c(c3ccc(Cl)c(Cl)c31)C(C#N)C1(CCNCC1)NC2=O (racemic) | thermal stability, DSF |  | 10 µM | ΔTm | -0.1 °C
O=C1NC(=O)c2cc(Nc3ccc(F)cc3)c(Nc3ccc(F)cc3)cc21 | cell-free assay |  | 0.5 µM | remaining signal | 103%
Cc1noc([C@H]2C[C@@H](c3ccc(C(F)(F)F)cc3)CN(C(=O)N3CCS(=O)(=O)C3)C2)n1 | cell-free assay, competition with immobilised ligand |  | 1 µM | remaining binding | 100%
Cc1ccc(NC(=O)c2ccc(C)c(C(F)(F)F)c2)cc1C#Cc1nn(C2CCC(O)CC2)c2ncnc(N)c12 (stereo not drawn) | cell-free assay |  | 10 µM | remaining signal | 98%
CC/C(=N\NC(=O)NCc1cccc(O)c1)c1ccc(O)c(C)c1O | enzyme activity, inhibitor |  | 0.1 µM | inhibition | 6.5%
CN1CCC2(CC1)NC(=O)c1c(c3ccc(Cl)c(Cl)c3n1C)C2C#N (racemic) | thermal stability, DSF |  | 10 µM | ΔTm | -0.4 °C
N#Cc1ccc(Nc2ccc3[nH]c(=O)[nH]c3c2)c(Cl)c1 | cell-free assay, competition with immobilised ligand |  | 1 µM | remaining binding | 100%
O=C(Nc1cnn(-c2csc(C(=O)NC3COC3)c2)c1)Nc1c(F)cccc1Cl | enzyme activity, inhibitor |  | 5 µM | remaining activity | 88.1%
Cc1ccc(C(=O)Nc2ccc(CN3CCN(C)CC3)c(C(F)(F)F)c2)cc1C#Cc1cnc2cccnn12 | enzyme activity, inhibitor |  | 23.5 nM | remaining activity | 93%
O=C(O)[C@H]1[C@H](Cn2nnc3ccccc3c2=O)CC[C@@H]1C(=O)c1ccc(OCCC2CCOCC2)cc1 | cell-free assay, competition with immobilised ligand |  | 1 µM | remaining binding | 100%
CCN(CC)CCNC(=O)c1c(C)[nH]c(/C=C2\C(=O)Nc3ccc(F)cc32)c1C | enzyme activity, inhibitor |  | 0.3 µM | inhibition | -8%
CCN1CCC2(CC1)NC(=O)c1c(c3ccc(Cl)c(Cl)c3n1C)C2C#N (racemic) | thermal stability, DSF |  | 10 µM | ΔTm | -0.2 °C
O=C1NC(c2ccccn2)Sc2ccccc21 (stereo not drawn) | cell-free assay, competition with immobilised ligand |  | 1 µM | remaining binding | 68%
